Source: ChEMBL document CHEMBL1821567, “Synthesis and glycosidase inhibitory profiles of functionalised morpholines and oxazepanes” (Bioorg Med Chem, 2011)
Calls of active or inactive are those of the source. The rule behind the calls is not given here.

Experiments:
[1] = target: Alpha-galactosidase (Coffea arabica) (UniProt Q42656); experiment: Inhibition of green coffee beans alpha-D-galactosidase at 1 mg/ml after 10 to 20 mins
Summary of the method: (§1)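 Enzyme was pre-incubated with test solution at 1 mg/ml, or dH2O for controls, for 10–20 min at 27 °C. Substrate was added and incubation continued for the same time at 27 °C. The reaction was stopped with glycine solution and read at 405 nm. Each sample and control ran in three wells at the enzyme's optimal pH. Values are % inhibition.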

[2] = test system: Canavalia ensiformis; experiment: Inhibition of jack bean alpha-D-mannosidase at 1 mg/ml after 10 to 20 mins; summary of the method: as §1
[3] = test system: Saccharomyces cerevisiae; experiment: Inhibition of Saccharomyces cerevisiae alpha-D-glucosidase at 1 mg/ml after 10 to 20 mins; summary of the method: as §1
[4] = test system: Penicillium decumbens; experiment: Inhibition of Penicillium decumbens naringinase at 1 mg/ml after 10 to 20 mins; summary of the method: as §1
[5] = target: T1, Beta-galactosidase (Bos taurus) (UniProt Q58D55); experiment: Inhibition of bovine kidney beta-D-galactosidase at 1 mg/ml after 10 to 20 mins; summary of the method: as §1
T1 sequence (whole entry): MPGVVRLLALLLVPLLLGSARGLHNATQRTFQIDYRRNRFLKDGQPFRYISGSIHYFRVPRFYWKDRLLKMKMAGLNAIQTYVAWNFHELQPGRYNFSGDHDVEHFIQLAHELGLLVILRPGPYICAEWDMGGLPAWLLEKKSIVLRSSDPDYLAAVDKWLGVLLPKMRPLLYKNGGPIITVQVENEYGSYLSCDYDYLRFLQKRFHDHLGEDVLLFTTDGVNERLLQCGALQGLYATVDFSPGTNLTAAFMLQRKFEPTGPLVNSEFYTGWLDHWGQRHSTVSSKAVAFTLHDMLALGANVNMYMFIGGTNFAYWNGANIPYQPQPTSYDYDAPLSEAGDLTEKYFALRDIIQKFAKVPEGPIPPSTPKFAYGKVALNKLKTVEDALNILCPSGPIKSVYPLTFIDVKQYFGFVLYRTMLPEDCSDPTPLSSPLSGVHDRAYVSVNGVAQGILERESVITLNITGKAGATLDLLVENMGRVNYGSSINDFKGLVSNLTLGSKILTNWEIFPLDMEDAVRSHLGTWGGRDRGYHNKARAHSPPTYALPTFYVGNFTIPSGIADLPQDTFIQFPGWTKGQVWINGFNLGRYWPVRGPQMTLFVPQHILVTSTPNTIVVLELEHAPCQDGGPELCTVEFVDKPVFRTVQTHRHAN

[6] = test system: Oryza sativa; experiment: Inhibition of rice alpha-D-glucosidase at 1 mg/ml after 10 to 20 mins; summary of the method: as §1
[7] = test system: Geobacillus stearothermophilus; experiment: Inhibition of Bacillus stearothermophilus alpha-D-glucosidase at 1 mg/ml after 10 to 20 mins; summary of the method: as §1
[8] = test system: Prunus; experiment: Inhibition of almond beta-D-glucosidase at 1 mg/ml after 10 to 20 mins; summary of the method: as §1
[9] = organism: Bos taurus; experiment: Inhibition of bovine kidney N-acetyl-beta-D-glucosaminidase at 1 mg/ml after 10 to 20 mins; summary of the method: as §1
[10] = test system: Cellulomonas fimi; experiment: Inhibition of Cellulomonas fimi beta-D-mannosidase at 1 mg/ml after 10 to 20 mins; summary of the method: as §1
[11] = target: T2, Beta-galactosidase (Bos taurus, UniProt Q58D55); experiment: Inhibition of bovine kidney beta-D-galactosidase after 10 to 20 mins
T2 sequence (Q58D55 whole entry): T1 sequence (whole entry)
Summary of the method: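 Bovine kidney β-D-galactosidase was pre-incubated with test solution, or dH2O for controls, for 10–20 min at 27 °C. Substrate was added for a further 10–20 min at 27 °C, then glycine solution, and absorbance at 405 nm. Wells were run in triplicate. Ki and inhibition mode came from Lineweaver–Burk double-reciprocal slopes.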

Sequence of Alpha-galactosidase (Coffea arabica) (Q42656 16-378 limits assumed): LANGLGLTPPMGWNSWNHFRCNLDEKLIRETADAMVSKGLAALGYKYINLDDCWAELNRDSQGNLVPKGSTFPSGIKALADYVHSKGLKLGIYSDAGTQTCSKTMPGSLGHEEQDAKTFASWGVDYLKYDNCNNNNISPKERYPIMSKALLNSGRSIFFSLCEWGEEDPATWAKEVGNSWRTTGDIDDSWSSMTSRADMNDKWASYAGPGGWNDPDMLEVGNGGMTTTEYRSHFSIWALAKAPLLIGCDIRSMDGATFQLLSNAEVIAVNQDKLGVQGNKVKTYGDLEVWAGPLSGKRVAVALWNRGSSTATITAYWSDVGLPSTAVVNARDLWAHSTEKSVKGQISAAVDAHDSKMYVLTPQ

Compound | inhibition [1] | inhibition [2] | inhibition [3] | inhibition [4] | inhibition [5] | inhibition [6] | inhibition [7] | inhibition [8] | inhibition [9] | inhibition [10] | IC50 [11] [µM] | Ki [11] [µM]
COC(=O)C(Cc1ccccc1)N1C[C@@H](CO)O[C@H](OC)[C@H](O)C1 (some centres undefined) | inactive | inactive | inactive | inactive | inactive | inactive | inactive | inactive | inactive | inactive | – | –
COC(=O)C(Cc1ccc(O)cc1)N1C[C@@H](CO)O[C@H](OC)[C@H](O)C1 (some centres undefined) | inactive | inactive | inactive | inactive | inactive | inactive | inactive | inactive | inactive | inactive | – | –
COC(=O)C(Cc1ccccc1)N1C[C@@H](CO)O[C@H](OC)C1 (some centres undefined) | inactive | – | inactive | inactive | 5% | inactive | inactive | inactive | inactive | inactive | – | –
CCCCN1C[C@@H](CO)O[C@H](OC)C1 | inactive | inactive | inactive | 7% | 45% | inactive | inactive | inactive | 8% | inactive | 70.3 | –
CO[C@@H]1CN(C[C@H]2O[C@H](OC)[C@H](O)[C@@H](O)[C@@H]2O)C[C@@H](CO)O1 | 31% | inactive | 77% | 11% | 50% | inactive | 66% | 28% | 11% | 33% | – | –
COC(=O)C(Cc1ccc(O)cc1)N1C[C@@H](CO)O[C@H](OC)C1 (some centres undefined) | inactive | – | inactive | inactive | 12% | inactive | inactive | inactive | inactive | inactive | – | –
CCCN1C[C@@H](CO)O[C@H](OC)[C@H](O)C1 | inactive | inactive | 10% | inactive | 32% | inactive | inactive | inactive | 25% | inactive | – | –
CO[C@H]1O[C@H](CN2C[C@@H](CO)O[C@H](OC)[C@H](O)C2)[C@@H](OCc2ccccc2)[C@H](OCc2ccccc2)[C@H]1OCc1ccccc1 | inactive | inactive | inactive | inactive | inactive | inactive | inactive | inactive | inactive | inactive | – | –
CCCN1C[C@@H](CO)O[C@H](OC)C1 | inactive | inactive | 8% | 9% | 54% | inactive | 9% | inactive | inactive | inactive | 75.5 | –
CO[C@H]1O[C@H](CO)CN(O)C[C@H]1O | inactive | inactive | inactive | inactive | inactive | inactive | inactive | inactive | – | inactive | – | –
COC(=O)C(C)N1C[C@@H](CO)O[C@H](OC)C1 (some centres undefined) | inactive | – | inactive | inactive | 14% | inactive | inactive | inactive | inactive | inactive | – | –
COC(=O)CN1C[C@@H](CO)O[C@H](OC)[C@H](O)C1 | inactive | inactive | inactive | inactive | inactive | inactive | inactive | inactive | – | inactive | – | –

More lines, now with the values ahead:

inhibition [1] | inhibition [2] | inhibition [3] | inhibition [4] | inhibition [5] | inhibition [6] | inhibition [7] | inhibition [8] | inhibition [9] | inhibition [10] | IC50 [11] [µM] | Ki [11] [µM] | Compound
inactive | inactive | 24% | inactive | 48% | inactive | inactive | inactive | inactive | inactive | 88.6 | 126 | CO[C@@H]1CN(C)C[C@@H](CO)O1
6% | inactive | inactive | inactive | 16% | inactive | 8% | inactive | 9% | inactive | – | – | CO[C@H]1O[C@H](CO)CNC[C@H]1O
inactive | inactive | inactive | inactive | 36% | inactive | inactive | inactive | inactive | inactive | – | – | COC(=O)CN1C[C@@H](CO)O[C@H](OC)C1
inactive | inactive | inactive | inactive | inactive | inactive | inactive | inactive | – | inactive | – | – | CO[C@H]1O[C@H](CO)CN(Cc2ccccc2)C[C@H]1O
inactive | inactive | inactive | inactive | inactive | inactive | inactive | inactive | – | inactive | – | – | CCCCCCCCN1C[C@@H](CO)O[C@H](OC)[C@H](O)C1
inactive | inactive | 58% | inactive | 82% | 29% | inactive | inactive | 72% | inactive | 30.6 | 20.2 | CO[C@@H]1CN(O)C[C@@H](CO)O1
inactive | inactive | inactive | 9% | 27% | inactive | inactive | 4% | 10% | 5% | – | – | CO[C@@H]1CNC[C@@H](CO)O1
inactive | inactive | 8% | inactive | 23% | inactive | inactive | inactive | 32% | inactive | – | – | CCCCN1C[C@@H](CO)O[C@H](OC)[C@H](O)C1
inactive | inactive | inactive | inactive | inactive | inactive | inactive | inactive | inactive | inactive | – | – | COC(=O)C(C)N1C[C@@H](CO)O[C@H](OC)[C@H](O)C1 (some centres undefined)
